Reference: article PMC2638642 (Toxicological Sciences, 2008)

How the values were obtained:
BALB/c mice [1] = experiment: Serum clinical chemistry, 7-day toxicity study; format: in vivo; conditions: for BUN change: 3 mice per group
How it was run: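 Groups of six female BALB/c mice were dosed iv or ip with the test compound at 50, 200 or 400 mg/kg once daily for 7 days; controls got 0.9% saline by the same route. Retro-orbital blood was taken from three randomly selected mice per group on day 3 (before the third dose) and day 8 (before sacrifice). Serum BUN, ALP and GGT were measured by an outside veterinary laboratory.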

BALB/c mice [2] = experiment: Histopathology, 7-day toxicity study; format: in vivo
[3] = after iv administration in human; ref Palmer-Toy, 2000; Rybak, 2006; cited from earlier work
Toxicokinetic = format: in vivo, BALB/c mice
How it was run: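 Female BALB/c mice (12/group) got vancomycin iv or ip at 50, 200 or 400 mg/kg. Retro-orbital EDTA plasma came from three mice per time point, 0.083–24 h after doses 1 and 7. Plasma went through SPE with a tinidazole internal standard, eluted in acetonitrile:KH2PO4 pH 4, then gradient LC; calibration by 1/y-weighted regression of peak-area ratio. Noncompartmental analysis; F = (AUCip/AUCiv)×(Doseiv/Doseip).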

[4] = high-dose treatment, day 8, serum

CN[C@H](CC(C)C)C(=O)N[C@H]1C(=O)N[C@@H](CC(N)=O)C(=O)N[C@H]2C(=O)N[C@H]3C(=O)N[C@H](C(=O)N[C@H](C(=O)O)c4cc(O)cc(O)c4-c4cc3ccc4O)[C@H](O)c3ccc(c(Cl)c3)Oc3cc2cc(c3O[C@@H]2O[C@H](CO)[C@@H](O)[C@H](O)[C@H]2O[C@H]2C[C@](C)(N)[C@H](O)[C@H](C)O2)Oc2ccc(cc2Cl)[C@H]1O [vancomycin]
CRE (serum creatinine) levels (BALB/c mice [1]; 50, 200, 400 mg/kg/day iv or ip x7): not significantly affected
BUN change (BALB/c mice [1]; high-dose (400 mg/kg/day x7) ip, day 8, serum): trend toward increased BUN values
BUN change (BALB/c mice [1]; high-dose (400 mg/kg/day x7) iv, day 8, serum): statistically significant increase
alkaline phosphatase (ALP) (BALB/c mice [1]; [4]): affected
gamma-glutamyl transferase (GGT) (BALB/c mice [1]; [4]): affected
primary histopathological finding in kidneys (BALB/c mice [2]; 400 mg/kg/day either iv or ip x7, day 8, H&E): proximal tubular necrosis
inflammatory cell infiltration into the affected renal tissue (BALB/c mice [2]; 400 mg/kg/day iv or ip x7, day 8, H&E): minimal
signs of toxicity in clinical chemistry and histopathology assessments (BALB/c mice [2]; iv-200 (200 mg/kg/day iv x7)): did not exhibit signs of toxicity
Cmax in human (also therapeutic range) [3]: 20000 to 50000 ng/mL
AUC^0→∞ after iv relative to ip administration (iv higher) (Toxicokinetic; BALB/c mice, 200 mg/kg): 1.7 fold
difference in Cmax value between iv and ip administration (iv higher) (Toxicokinetic; BALB/c mice, 200 mg/kg, after seven doses): 3.4 fold
clinical condition of animals in TK study (Toxicokinetic; iv high-dose group (400 mg/kg), some animals): moribund or dead
